# From PubChem BioAssay AID1480 (NMMLSC, 2009)
# Some of the results follow. Values without a mark were called inactive. Activity calls are given as the source filed them.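 The calls were made as follows: active = fluorescence in ABCG2-expressing cells above the plate's control-well mean plus 3 SD (cut at about 15 in these data); inactive = the rest.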
# Experiment: green-channel fluorescence of compounds in IgMXP3 cells – cell-based, 488/530 nm, flow cytometry, artefact control for ABC transporter inhibitor project, confirmation (AID 1480);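 also: median cell fluorescence with compound minus that of DMSO-treated control cells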
# Conditions: compound autofluorescence 488/530 nm, at 6.6 µM, hits give high values
# How it was run: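 Test system: drug-resistant ABCG2-expressing IgMXP3 cells, unlabeled with substrate / Medium: assay buffer supplied with a JC-1 mitochondrial potential kit / Probe or stimulus: none, JC-1 pump substrate omitted from wells / Compound dosing: single dose, test compound at 6.6 µM final / Schedule: 10 min compound exposure at 25 °C / Signal: high-throughput flow cytometry, green FL1 channel fluorescence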
row,SMILES,fluorescence
1,CCOC(=O)c1sc(NC(=O)CSc2nnc(-c3ccco3)o2)c(C(=O)OCC)c1C,2.51
2,C/C(=N\Nc1ncc(Cl)cc1Cl)c1ccc(S(=O)(=O)NCc2ccco2)cc1,-1.09
3,CCOCC(=O)Nc1sc2c(c1C(=O)OCC)CCCC2,3.96
4,COc1ccc(-n2c(C)cc(C(=O)COC(=O)c3cc(OC)c(OC)cc3NC(=O)c3cccs3)c2C)cc1,1.61
5,CCN1/C(=C/c2ccc3ccc(C)cc3[n+]2CC)Sc2ccccc21,228 (active)
6,Cc1ccc(-n2c(SCC(=O)Nc3ncc(Cl)cc3Cl)nc3ccccc32)cc1,-0.59
7,O=C(Cc1c[nH]c2ccccc12)N/N=C/c1cccc(F)c1,-0.24
8,Cc1cccc2cc(CN(Cc3cccs3)C(c3nnnn3C3CCCC3)C(C)C)c(=O)[nH]c12 (stereo not drawn),-2.04
9,COc1cccc(NC(=O)c2ccc(Cn3cc([N+](=O)[O-])cn3)o2)c1,9.06
10,Cc1c(CCOC(=O)CC23CC4CC(CC(C)(C4)C2)C3)sc[n+]1Cc1ccc([N+](=O)[O-])cc1,-1.69
11,COc1ccc(C)cc1NC(=O)C(Sc1ccccc1)c1ccccc1 (stereo not drawn),-1.74
12,C=CCn1c(SCCOc2ccc(OC)cc2)nnc1C(NC(=O)c1ccc(OC)cc1)C(C)C (stereo not drawn),65.8 (active)
13,Cc1ccc(OCC(O)CN2CCN(CC(O)COc3ccc(C)cc3Cl)CC2)c(Cl)c1 (stereo not drawn),31.2 (active)
